# Measured values reported in ChEMBL document CHEMBL1124035, “1-Amino-substituted 4-methyl-5H-pyrido[4,3-b]indoles (gamma-carbolines) as tricyclic analogues of ellipticines: a new class of antineoplastic agents” (1988).
# What was measured:
# Mus musculus [1] = experiment: Median survival day of B16 melanoma infected mice, when a dose of 10 mg/kg administered intraperitoneally; format: functional; details: route intraperitoneal
# In short: (§1)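 B16 melanoma in hybrid BD F1 mice. At D0 each mouse was inoculated ip with 0.5 mL of homogenate made from 1 g of tumour in 10 mL of physiological serum. Compounds were given ip daily at the stated doses for 9 days (D1-9), with cis-platinum 0.5 mg/kg under the same schedule as positive control.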
# Mus musculus [2] = experiment: Median survival day of B16 melanoma infected mice, when a dose of 5 mg/kg administered intraperitoneally; format: functional; details: route intraperitoneal; in short: as §1
# Mus musculus [3] = experiment: Median survival day of P388 leukemia infected mice, when a dose of 10 mg/kg administered intraperitoneally; format: functional; details: route intraperitoneal
# In short: (§2)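 P388 leukaemia in CDF1 hybrid mice, 10 per group. At D0, 10^6 viable cells were inoculated ip, followed by a single ip dose of drug in distilled water on D1. Weight change, median survival day, T/C (treated/control median survival × 100) and survivors at D30 were recorded. Controls were 20 mice.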
# Mus musculus [4] = experiment: Median survival day of P388 leukemia infected mice, when a dose of 5 mg/kg administered intraperitoneally; format: functional; details: route intraperitoneal; in short: as §2
# Mus musculus [5] = experiment: Antitumor activity against P388 cells at a dose of 5 mg/kg administered intraperitoneally to mice; format: functional; details: route intraperitoneal
# Mus musculus [6] = experiment: In vivo toxicity test on P388 cells at a dose of 100 mg/kg administered intravenously to mice; format: functional; details: route intravenous
# In short: (§3)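 Mice (10 per group) were inoculated ip at D0 with 10^6 P388 leukemia cells and given a single iv dose at D1. Read-outs were weight change (g), median survival day, T/C % versus controls and survivors at D30.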
# Mus musculus [7] = experiment: Weight change in g when a dose of 5 mg/kg administered intraperitoneally to P388 leukemia infected mice; format: functional; details: route intraperitoneal
# In short: (§4)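 P388 model with a single ip dose. Mice (10 per group) were inoculated ip at D0 with 10^6 P388 cells and given one ip drug dose at D1. Body-weight change (g), median survival day, T/C and survivors at D30 were recorded.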
# Mus musculus [8] = experiment: Survivors at day D32 when a dose of 25 mg/kg administered intravenously to mice (C38 adenocarcinoma cell lines) when tested in 10 mice; format: functional; details: route intravenous
# In short: (§5)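 Hybrid BDF1 mice, 10 per test, were implanted sc with a standard 3-mm³ fragment of C38 colon adenocarcinoma. Drug was given iv either on D1 alone or on D2 and D9. Animals were followed per NCI (Geran) protocol.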
# Mus musculus [9] = experiment: Survivors at day D38 when a dose of 50 mg/kg administered intravenously to C38 adenocarcinoma mice model on D1 when tested in 10 mice; format: functional; details: route intravenous; in short: as §5
# Mus musculus [10] = experiment: Weight change in g when a dose of 2.5 mg/kg administered intraperitoneally to B16 melanoma infected mice; format: functional; details: route intraperitoneal
# In short: (§6)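 Hybrid BDF1 mice were inoculated ip at D0 with 0.5 mL of B16 melanoma homogenate (1 g tumor in 10 mL physiological serum). Drug was given ip daily on days 1-9, with cis-platinum 0.5 mg/kg as positive control on the same schedule.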
# Mus musculus [11] = experiment: Weight change in g when a dose of 20 mg/kg administered intraperitoneally to P388 leukemia infected mice; format: functional; details: route intraperitoneal; in short: as §4
# Mus musculus [12] = experiment: Survivors at day 30 when a dose of 20 mg/kg administered to P388 leukemia model when tested in 10 mice; format: functional; in short: as §2
# Mus musculus [13] = experiment: Survivors at day 30 when a dose of 50 mg/kg administered intravenously to P388 (iv) to L1210 leukemia mice model; format: functional
# Mus musculus [14] = experiment: Antitumor activity against P388 leukemia in intraperitoneally for 5 days; format: functional
# In short: (§7)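 CDF1 hybrid male or female mice, 10 per group, were inoculated ip with 10^6 viable P388 cells on day 0. Drugs in distilled water were given ip (0.1 mL/10 g body weight) daily D1-5. Vehicle, 5-fluorouracil and BD 84 were given the same way. T/C = median survival day of treated / controls × 100; T/C > 128% was significant; cures counted at D60.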
# Mus musculus [15] = experiment: Median survival day of B16 melanoma infected mice, when a dose of 1.25 mg/kg administered intraperitoneally; details: route intraperitoneal
# Mus musculus [16] = experiment: Median survival day in B16 melanoma cell line when a dose of 2.5 mg/kg administered intraperitoneally to mice; format: functional; details: route intraperitoneal; in short: as §1
# Mus musculus [17] = experiment: Median survival day in B16 melanoma cell line when a dose of 20 mg/kg administered intraperitoneally to mice; format: functional; details: route intraperitoneal; in short: as §1
# Mus musculus [18] = experiment: Antitumor activity against P388 cells at a dose of 40 mg/kg administered intraperitoneally P388 Leukemia model; format: functional; details: route intraperitoneal
# In short: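 Mice were inoculated ip with 10^6 P388 leukemia cells at D0, then given a single ip drug dose on D1. Weight change was recorded. T/C % = median survival day of treated / controls × 100; survivors counted at D30; 10 mice per dose group, 20 controls.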
# Mus musculus [19] = experiment: Antitumor activity against P388 leukemia in mice at a dose of 1.25 mg/kg administered intraperitoneally for 5 days; format: functional; details: route intraperitoneal; in short: as §7
# Mus musculus [20] = experiment: Weight change in g when a dose of 30 mg/kg administered intraperitoneally to mice; format: functional; details: route intraperitoneal
# Mus musculus [21] = experiment: Survivors at day 60 when a dose of 30 mg/kg to B16 melanoma infected mice; 0/10; format: functional
# Mus musculus [22] = experiment: Weight change in g when a dose of 100 mg/kg intravenous administration to P388 leukemia mice model; format: functional; in short: as §3
# Mus musculus [23] = experiment: Median survival day of B16 melanoma infected mice when a dose of 10 mg/kg administered intraperitoneally; format: functional; details: route intraperitoneal; in short: as §1
# Mus musculus [24] = experiment: Median survival day of B16 melanoma infected mice when a dose of 2.5 mg/kg administered intraperitoneally; format: functional; details: route intraperitoneal; in short: as §1
# Mus musculus [25] = experiment: Median survival day in P388 leukemia mice model when a dose of 100 mg/kg administered intravenously; format: functional; details: route intravenous
# In short: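 P388 leukaemia in CDF1 hybrid mice, 10 per group. At D0, 10^6 viable cells were inoculated ip, followed by a single iv dose on D1. Weight change, median survival day, T/C (treated/control median survival × 100) and survivors at D30 were recorded.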
# Mus musculus [26] = experiment: Weight change in g when a dose of 50 mg/kg intravenous administration to P388 leukemia mice model; format: functional; in short: as §3
# Mus musculus [27] = experiment: Weight change in g when a dose of 5 mg/kg administered intraperitoneally B16 melanoma infected mice; format: functional; details: route intraperitoneal; in short: as §6
# Mus musculus [28] = experiment: Survivors at day D32 when a dose of 75 mg/kg administered intravenously to C38 adenocarcinoma mice models; 10/10; format: functional; details: route intravenous; in short: as §5
# Mus musculus [29] = experiment: Survivors at day D38 when a dose of 100 mg/kg administered intravenously to C38 adenocarcinoma cell lines on D1 to mice; 10/10; format: functional, MC-38; details: route intravenous; in short: as §5
# Mus musculus [30] = experiment: Weight change in g when a dose of 20 mg/kg intravenous administration to L1210 leukemia mice model; format: functional
# In short: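 Mice received 10^5 L1210 leukemia cells ip at D0, then a single iv drug dose at D1. Read-outs were weight change (g), median survival day, T/C % and survivors at D30.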
# Mus musculus [31] = experiment: Antitumor activity against P388 leukemia in mice at a dose of 20 mg/kg administered intraperitoneally; format: functional, organism-based; design: dose 20 mg/kg; in short: as §7
# Mus musculus [32] = experiment: Survivors at day 30 when a dose of 50 mg/kg administered intravenously to P388 leukemia mice model; 0/10; format: functional; details: route intravenous
# Mus musculus [33] = experiment: Survivors at day 60 when a dose of 2.5 mg/kg to B16 melanoma infected mice; 0/10
smiles,measurement,setting,value
Cc1cnc(NCCCN(C)C)c2c3cc(O)ccc3n(C)c12,Median survival day,Mus musculus [1],11.75
same,Median survival day,Mus musculus [2],50
same,Median survival day,Mus musculus [3],19
same,Median survival day,Mus musculus [4],19.75
same,T/C,Mus musculus [5],173%
same,T/C,Mus musculus [6],236%
same,Weight change,Mus musculus [7],-1.2 g
same,Survivors,Mus musculus [8],10
same,Survivors,Mus musculus [9],10
same,Weight change,Mus musculus [10],0.1 g
same,Weight change,Mus musculus [11],-2.5 g
same,Survivors,Mus musculus [12],1
same,Survivors,Mus musculus [13],1
same,T/C,Mus musculus [14],Toxic
same,Median survival day,Mus musculus [15],29.75
CCN(CC)CCCNc1[nH]cc(C)c2nc3ccc(O)cc3c1-2,Median survival day,Mus musculus [16],34
same,Median survival day,Mus musculus [17],58
same,T/C,Mus musculus [18],136%
same,T/C,Mus musculus [19],153%
same,Weight change,Mus musculus [20],-1 g
same,Survivors,Mus musculus [21],0
CCN(CC)CCCNc1ncc(C)c2c1c1cc(O)ccc1n2C,Weight change,Mus musculus [22],-1.6 g
same,Median survival day,Mus musculus [23],19.3
same,Median survival day,Mus musculus [24],35.25
same,Median survival day,Mus musculus [25],24.3
same,Weight change,Mus musculus [26],-0.7 g
same,Weight change,Mus musculus [27],0.2 g
same,Survivors,Mus musculus [28],10
same,Survivors,Mus musculus [29],10
same,Weight change,Mus musculus [30],-0.4 g
same,T/C,Mus musculus [31],Toxic
same,Survivors,Mus musculus [32],0
same,Survivors,Mus musculus [33],0
